Source: the RNAGym collection of RNA variant scans (doi:10.1038/s41586-018-0170-7)

B1: tRNA (parent)
chain: GUUCCGUUGGCGUAAUGGUAACGCGUCUCCCUCCUAAGGAGAAGACUGCGGGUUCGAGUCCCGUACGGAACG

Variants of: B1
Assay: yeast fitness, log relative to wild type (ln ratio); higher = fitter; tRNA-Arg(CCU), competitive growth, 37 C, 1 M NaCl
Method in brief: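 A combinatorial tRNA-Arg(CCU) variant library was carried on a HIS3 centromeric plasmid in BY4742 lacking the chromosomal gene, from two independent transformations. Pools grew 4 generations in SC-HIS at 30 °C, then ~6.5 generations (~26.5 h) in SC-HIS 1M NaCl at 37 °C, with three outputs per input. Variants were counted by 125 bp paired-end Illumina sequencing. Fitness is ln of each genotype's generations (OD-scaled log2 output/input frequency, inverse-variance weighted across replicates) over the wild-type's.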

| Variant | yeast fitness (ln) |
| --- | --- |
| U2C G6U A69G C71U | -0.0844 |
| U2G A43C C46U A70G | -0.0614 |
| U2G A43C C46U A70U | 0.00593 |
| U2C G6A C27U C66U A70U C71U | -0.212 |
| U2C G6A C27U C66U A70G C71U | -0.0401 |
| U2C G6U C27U C46U A70G | -0.0953 |
| U2C G6U C27U C46U A70U | -0.13 |
| U2C G6U C27U A43C C46U C71U | -0.17 |
| U2C G6U A69G A70U C71U | -0.231 |
| U2C G6U A43C C46U C71U | -0.125 |
| U2C G6U C27U C46U A69G A70U C71U | -0.334 |
| U2C G6U C27U C66U A70G C71U | -0.57 |
| U2C G6U C27U A43C C66U A69G C71U | -0.522 |
| U2C G6U C27U A43C A69G A70U C71U | -0.513 |
| U2G A43C A70G | -0.182 |
| U2G A43C A70U | -0.00614 |
| U2C G6U C27U A43C C71U | -0.23 |
| U2C G6A C27U C66U C71U | -0.161 |
| U2C G6A C27U C66U A69G A70U C71U | -0.386 |
| U2C G6A C46U C66A A70U C71U | -0.0695 |
| U2C G6U C27U A43C C46U C66A A70U C71U | -0.164 |

| Variant | yeast fitness (ln) |
| --- | --- |
| U2C G6U C27U A70G | -0.185 |
| U2C G6U C27U A70U | -0.153 |
| U2C G6A C46U C66U A69G A70G | -0.0132 |
| U2C G6A C46U C66U A69G A70U | -0.138 |
| U2C G6U A43C C66U C71U | -0.349 |
| U2C G6U C27U A43C C46U C66U A70U C71U | -0.317 |
| U2G A43C C46U A69G A70U | -0.00112 |
| U2G A43C C46U A69G A70G | -0.174 |
| U2C G6U C46U A70G C71U | -0.0274 |
| U2G A43C C46U C66A A69G A70G C71U | -0.21 |
| U2C G6U A43C C66A A70G C71U | -0.0145 |
| U2C G6U C27U A43C C66U A70U C71U | -0.363 |
| U2C G6U C46U C66A A69G A70G | 0.0157 |
| U2C G6U C46U C66A A69G A70U | -0.143 |
| U2C G6A C46U A70U | -0.0378 |
| U2C G6A C46U A70G | 0.00625 |
| U2C G6U C27U C66A C71U | -0.15 |
| U2C G6U C27U C71U | -0.147 |
| U2C G6U C27U A70U C71U | -0.136 |
| U2C G6A C66U A69G C71U | -0.225 |
| U2C G6A C66U A69G A70U | -0.222 |

| Variant | yeast fitness (ln) |
| --- | --- |
| U2C G6A C66U A69G A70G | -0.0273 |
| U2C G6U A43C C46U C66A A69G A70G | -0.0147 |
| U2C G6U A43C C46U C66A A69G A70U | -0.162 |
| U2C G6U C66U A70G C71U | -0.0593 |
| U2C G6U C27U A69G A70U | -0.111 |
| U2C G6U C27U A69G A70G | -0.191 |
| U2C G6A C66A A70U | -0.094 |
| U2C G6A C66A A70G | -0.0699 |
| U2C G6U C27U C46U C66A A69G A70U C71U | -0.319 |
| U2C G6U A43C C66U A70U C71U | -0.531 |
| U2C G6U C46U C71U | -0.0792 |
| U2C G6U A43C C66A A70G | -0.0246 |
| U2C G6U A43C C66A A70U | -0.168 |
| U2G A43C C46U A69G | -0.0675 |
| U2C G6U C46U A69G A70G C71U | -0.236 |
| U2C G6A C46U A70G C71U | -0.0308 |
| U2C G6U C66U C71U | -0.139 |
| U2C G6U A43C C46U C66A A70U C71U | -0.153 |
| U2C G6U C27U A43C A70G | -0.18 |
| U2C G6U C27U A43C A70U | -0.2 |
| U2C G6U C46U C66U A70U C71U | -0.202 |

| Variant | yeast fitness (ln) |
| --- | --- |
| U2C G6U C27U C46U A70U C71U | -0.171 |
| U2G A43C A69G | 0.00792 |
| U2G A43C A69G A70U C71U | -0.382 |
| U2C G6U C46U A69G A70U C71U | -0.216 |
| U2C G6A C71U | -0.0812 |
| U2C G6A C66U A70G | -0.00663 |
| U2C G6A C66U A70U | -0.0364 |
| U2C G6U C27U C66A A70G | -0.0277 |
| U2C G6U C27U C66A A70U | -0.16 |
| U2C G6U C27U C46U C66U A70G C71U | -0.177 |
| U2C G6U A43C A70G C71U | -0.185 |
| U2C G6U A43C C46U A69G A70G C71U | -0.149 |
| U2C G6U A43C A69G C71U | -0.255 |
| U2C G6A C46U A70U C71U | -0.0461 |
| U2C G6U C66A A69G A70U C71U | -0.487 |
| U2C G6U C66U A69G A70G | -0.103 |
| U2C G6U C66U A69G A70U | -0.179 |
| U2C G6U C27U C66U A69G A70G | -0.277 |
| U2C G6U C27U C66U A69G A70U | -0.378 |
| U2C G6U A43C C66U A70U | -0.194 |
| U2C G6U A43C C66U A70G | -0.279 |
